Assay results collected from several papers.
Target: Dual specificity mitogen-activated protein kinase kinase 7 (MAP2K7, Homo sapiens, UniProt O14733)
Residues used in one study (O14733 1-419): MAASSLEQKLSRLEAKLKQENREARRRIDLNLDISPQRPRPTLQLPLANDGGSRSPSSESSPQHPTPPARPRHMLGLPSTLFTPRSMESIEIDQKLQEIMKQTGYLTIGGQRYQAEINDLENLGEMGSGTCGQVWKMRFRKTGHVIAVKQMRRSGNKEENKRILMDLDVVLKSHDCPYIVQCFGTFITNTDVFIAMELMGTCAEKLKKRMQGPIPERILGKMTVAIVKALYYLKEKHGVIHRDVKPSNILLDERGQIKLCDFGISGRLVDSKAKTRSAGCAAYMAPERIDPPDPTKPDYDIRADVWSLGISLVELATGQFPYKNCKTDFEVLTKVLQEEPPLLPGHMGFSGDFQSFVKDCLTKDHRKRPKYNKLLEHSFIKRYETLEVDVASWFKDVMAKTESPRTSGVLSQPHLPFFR

| Structure (SMILES) | effect on | technique | concentration | remaining binding [%] |
| --- | --- | --- | --- | --- |
| CC1=C(C#N)[C@@H](c2ccc3[nH]nc(C)c3c2)C(C#N)=C(c2ccc(Cl)cc2)N1 | cell-free assay | competition with immobilised ligand | 1 µM | 92.2 |
| O=C(NCCCN1CCOCC1)c1ccc(Nc2nccc(-c3cc4ccccc4s3)n2)cc1 | binding | competition with immobilised ligand | 1 µM | 76 |
| O=C(Nc1c[nH]nc1C(=O)NC1CCNCC1)c1cc(F)cc(F)c1 | binding | competition with immobilised ligand | 1 µM | 86 |
| Nc1ncc2c(n1)-c1c([nH]c3ccc(C#CC4CC4)cc13)CCCC2 | binding | competition with immobilised ligand | 1 µM | 100 |
| Cc1cnn2ncc(-c3ccnc(N(C)C)n3)c2c1 | binding | – | 1 µM | 71 |
| COc1cccc(CNC(=O)c2nc3scc(COCc4ccc(C(=O)O)cc4)c3c(=O)[nH]2)c1 | cell-free assay | competition with immobilised ligand | 1 µM | 81.2 |
| C[C@H]1CCN(c2nccc(-c3cnn4ncccc34)n2)C1 | binding | – | 1 µM | 83 |
| FC(F)(F)Oc1cccc(-c2cnc3ccc(-c4ccncc4)nn23)c1 | cell-free assay | competition with immobilised ligand | 5 µM | 96 |
| CN(C)c1ncnc(-c2ccc3nc(Nc4cc(CN5CCN(C(=O)CC(F)(F)F)CC5)ccn4)[nH]c3c2)c1Cl | cell-free assay | competition with immobilised ligand | 1 µM | 100 |
| N[C@H]1CCN(c2nccc(-c3cnn4ncccc34)n2)C1 | binding | – | 1 µM | 93 |
| CN(C)C(=O)Cn1cc(-c2nc([C@@](C)(c3ccc(-c4cnc(N)nc4)cc3)C3CC3)no2)cn1 | cell-free assay | competition with immobilised ligand | 1 µM | 94 |
| CC1CCCN1c1nccc(-c2cnn3ncccc23)n1 (centres unmarked) | binding | – | 1 µM | 100 |
| CS(=O)(=O)N1CCCC(NC(=O)[C@H](CCC2CCCCC2)NC(=O)c2ccc(CNc3ncnc4c3nnn4-c3ccccc3)cc2)C1 (some centres unmarked) | cell-free assay | competition with immobilised ligand | 0.1 µM | 100 |
| CCN1CCN(Cc2ccc(C(=O)Nc3ccc(C)c(Oc4ccc5c(c4)CC(=O)N5)c3)cc2C(F)(F)F)CC1 | binding | competition with immobilised ligand | 1 µM | 97 |
| O=C(c1ccc(Nc2ncc(Cl)c(-c3ccc(Cl)s3)n2)cc1)N1CCC(N2CCCC2)CC1 | binding | competition with immobilised ligand | 1 µM | 82 |
| c1cnn2ncc(-c3ccnc(N4CCC45COC5)n3)c2c1 | binding | – | 1 µM | 72 |
| O=C(c1ccc(Nc2ncc(Cl)c(-c3cc4ccccc4s3)n2)cc1)N1CCC(N2CCCC2)CC1 | binding | competition with immobilised ligand | 1 µM | 96 |
| COc1cnc(Nc2cccc(S(N)(=O)=O)c2)nc1N1CCN(c2ccccc2)CC1 | binding | competition with immobilised ligand | 1 µM | 97 |
| CN(C)c1nccc(-c2cnn3ncccc23)n1 | binding | – | 1 µM | 100 |
| Cc1nc(Cc2cccc(C(F)(F)F)c2)sc1-c1ccc(C(N)=O)nc1 | cell-free assay | competition with immobilised ligand | 1 µM | 100 |
